The values below come from PMC3144155 (Journal of medicinal chemistry, 2011).

A word on the IC50: it is the concentration needed to halve the response being measured.

Residue numbers refer to the chain shown, from its start.

The subject of test [1] is other SHs. Kind of test: In situ gel-based competitive ABPP, other SHs in HEK 293T cells. It counts as cell-based, human. The note with it: up to 100 μM compound, 1 h. In short, it runs like this: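 HEK 293T cells treated in culture with a concentration range of compound or DMSO for 1 h at 37 °C, then harvested and sonicated in PBS (pH 7.5). Soluble fraction (64,000g supernatant) diluted to 1 mg/mL and labelled with FP-rhodamine (2 μM, 45 min, 25 °C). Resolved by 10% SDS-PAGE and read by in-gel fluorescence scanning.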

Test [2] addresses T1, PME-1 (Homo sapiens, UniProt Q9Y570).
T1 sequence (Q9Y570 1-386): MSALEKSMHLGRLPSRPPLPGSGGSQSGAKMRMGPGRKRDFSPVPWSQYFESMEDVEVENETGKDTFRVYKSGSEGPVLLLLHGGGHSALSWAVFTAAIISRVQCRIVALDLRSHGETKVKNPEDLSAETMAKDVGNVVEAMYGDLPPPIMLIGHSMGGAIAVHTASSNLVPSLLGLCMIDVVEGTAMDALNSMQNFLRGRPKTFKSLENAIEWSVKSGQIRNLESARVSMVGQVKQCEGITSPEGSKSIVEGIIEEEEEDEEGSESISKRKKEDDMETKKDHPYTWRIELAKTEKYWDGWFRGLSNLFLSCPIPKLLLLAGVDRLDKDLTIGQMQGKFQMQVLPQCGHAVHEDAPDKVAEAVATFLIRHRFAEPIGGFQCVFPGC
Description: In situ competitive SILAC-ABPP. It counts as cell-based. The note with it: HEK 293T cells, 20 μM, 1 h.

The subject of test [3] is 35 other SHs detected in HEK 293T cells. Kind of test: In situ competitive SILAC-ABPP. It counts as cell-based, human. The note with it: 20 μM, 1 h. In a few lines:
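HEK 293T cells SILAC-labelled with light or heavy Lys/Arg. Light cells given compound and heavy cells DMSO, 1 h at 37 °C. Soluble and membrane proteomes (0.5 mg each) mixed 1:1 and labelled with FP-biotin (5 μM, 1 h, 25 °C). Streptavidin enrichment, on-bead trypsin digestion, then MudPIT LC-MS/MS. Light/heavy ratios taken for SHs with ≥2 quantifiable peptides, normalised to a DMSO/DMSO control.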

Another test concerns the target T2, Purified wild-type PME-1 (Homo sapiens, UniProt Q9Y570).
T2 sequence (Q9Y570 1-386): T1 sequence (Q9Y570 1-386)
Description: Reversibility of PME-1 inhibition. It counts as biochemical. The note with it: PME-1 500 nM, compound 50 μM.

The subject of the next test is PP2A methylation state. Kind of test: PP2A methylation state in HEK 293T cells stably overexpressing PME-1. The note with it: 20 μM, 1 h. Type of test: cell-based, human. In short, it runs like this: (§1)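 Compound or DMSO added to the medium of HEK 293T cells at 37 °C. Total sonicated cell extract diluted to 2 mg/mL in PBS, run on reducing 10% SDS-PAGE, and immunoblotted with demethylated-specific (4b7), methylated-specific (2A10) and total PP2A antibodies plus α-tubulin. Bands quantified by fluorescence imaging. Mean ± SEM, n = 3; compared with DMSO-treated cells.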

The subject of test [4] is demethylated form of PP2A. Kind of test: PP2A methylation state in untransfected HEK 293T cells. It counts as cell-based, human. The note with it: 1 hour, basal PME-1. In short, it runs like this:
as §1

Test [5] concerns CA-Rh or SE-Rh-labeled proteins. Kind of test: CA-Rh / SE-Rh probe labeling of soluble proteomes from treated HEK 293T cells. Type of test: cell-based, human. The note with it: 100 μM, relative to DMSO-treated samples. In a few lines: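 Compound or DMSO added to the culture medium of HEK 293T cells at 37 °C. Cells washed, scraped, pelleted, and sonicated in ice-cold PBS (pH 7.5). Soluble fraction isolated at 64,000g for 45 min at 4 °C and diluted to 1 mg/mL. Labelled with CA-rhodamine or SE-rhodamine (5 μM, 1 h, 25 °C), resolved by reducing 10% SDS-PAGE, and scanned for in-gel fluorescence.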

Test [6] addresses T3, PME-1 (Mus musculus, UniProt Q8BVQ5).
T3 sequence (Q8BVQ5 1-386): T1 sequence (Q9Y570 1-386) with S42T, S114G, P123S, I150V, S167A, S168A, I268V, S269N
Kind of test: Gel-based competitive ABPP with FP-Rh, PME-1 in mouse brain soluble proteome. It counts as biochemical. In a few lines:
(§2)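 Soluble proteomes diluted to 1 mg/mL in PBS (pH 7.5) and preincubated with compound or DMSO for 30 min at 25 °C. FP-rhodamine then added (2 μM final) for 45 min. Reactions quenched with reducing SDS loading buffer, separated by 10% SDS-PAGE, and serine hydrolase activity read by in-gel fluorescence scanning.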

Test [7] addresses T4, PME-1 (Homo sapiens, UniProt Q9Y570).
T4 sequence (Q9Y570 2-386 limits assumed): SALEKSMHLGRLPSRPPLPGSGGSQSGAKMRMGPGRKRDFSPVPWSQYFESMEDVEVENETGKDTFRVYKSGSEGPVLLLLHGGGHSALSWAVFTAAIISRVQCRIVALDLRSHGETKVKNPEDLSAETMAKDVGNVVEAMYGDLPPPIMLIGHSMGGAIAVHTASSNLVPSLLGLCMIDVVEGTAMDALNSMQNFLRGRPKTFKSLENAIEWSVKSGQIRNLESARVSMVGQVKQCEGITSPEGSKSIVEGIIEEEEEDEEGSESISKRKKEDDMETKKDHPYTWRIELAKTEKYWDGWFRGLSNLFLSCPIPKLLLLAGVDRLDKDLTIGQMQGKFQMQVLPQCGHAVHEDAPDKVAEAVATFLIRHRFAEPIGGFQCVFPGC
Description: PME-1 IC50 by gel-based competitive ABPP in soluble proteomes. It counts as biochemical. The note with it: Table 2 series.

Test [8] addresses T4, PME-1. The note with it: read-out: PME-1 IC50; cited from earlier work.
Test [9] deals with other SHs in human cell lysates. Description: Gel-based competitive ABPP, other SHs in human cell proteomes/lysates. Type of test: biochemical. The note with it: human cell proteomes.
Test [10] relates to other SHs. It counts as biochemical, mouse. The note with it: Off-targets are defined as SHs with >50% inhibition at 50 μM; Table 1 series. In a few lines:
as §2

As to `N#C/C(=C\c1cccn1S(=O)(=O)c1cccc([N+](=O)[O-])c1)S(=O)(=O)c1ccc(F)cc1` [Cmpd 28, (E)-2-(4-fluorophenylsulfonyl)-3-(1-(3-nitrophenylsulfonyl)-1H-pyrrol-2-yl)acrylonitrile], in the test with other SHs [1], the “Cross-reactivity with other SHs in situ” value is “without any observed cross-reactivity”. On PME-1 [2], the “in situ inhibition of PME-1 (SILAC-ABPP)” value was “complete in situ inhibition”. The “Activity against other SHs (SILAC-ABPP)” value in test [3] is listed as “no activity”. In addition, the “Recovery of enzyme activity after gel filtration” value on Purified wild-type PME-1 is “not observed”. In the test on PP2A methylation state, the “Effect on the methylated form of PP2A” value is “significantly increased”. For the same molecule, the “Effect on the demethylated form of PP2A” value in [4] (20 μM) was “decreased the demethylated form of PP2A”. Further, the “Change of intensity of CA-Rh or SE-Rh-labeled proteins” value in test [5] was “did not alter the intensity”.
As to `CS(=O)(=O)/C(=C/c1cccn1S(=O)(=O)c1ccccc1)CN` [Cmpd 4, (E)-2-(methylsulfonyl)-3-(1-(phenylsulfonyl)-1H-pyrrol-2-yl)prop-2-en-1-amine], the “PME-1 activity (in words)” value at PME-1 [6] is “inactive”.
For the molecule `CS(=O)(=O)/C(C#N)=C/c1cccn1S(=O)(=O)c1c(F)c(F)c(F)c(F)c1F` [Cmpd 22, (E)-2-(methylsulfonyl)-3-(1-((perfluorophenyl)sulfonyl)-1H-pyrrol-2-yl)acrylonitrile], the “PME-1 activity (in words)” value on PME-1 [7] is listed as “no activity”.
For `COC(=O)N1C(=O)[C@](c2ccccc2)(C2CCCC2)N1C(=O)OC` (stereo in doubt) [Cmpd 1, reference compound], on PME-1 [8], the IC50 was roughly 10 nM. Moreover, the “Effect on the demethylated form of PP2A” value in test [4] (500 nM) is recorded as “decreased the demethylated form of PP2A”.
For the molecule `CS(=O)(=O)/C(C#N)=C/c1cccn1S(=O)(=O)c1ccccc1` [Cmpd 2], the “Cross-reactivity with additional SHs” value in test [9] was “acyl-peptide hydrolase (APEH) and an unidentified 30 kDa SH”.
Consider `CS(=O)(=O)/C(C#N)=C/c1ccc([N+](=O)[O-])cc1` [Cmpd 9, (E)-2-(methylsulfonyl)-3-(4-nitrophenyl)acrylonitrile], for which, on PME-1 [6], the “PME-1 activity (in words)” value is “inactive”.
On the same count and under the same terms, as for `CS(=O)(=O)C(=Cc1cccn1S(=O)(=O)c1ccccc1)S(C)(=O)=O` [Cmpd 16, 2-(2,2-bis(methylsulfonyl)vinyl)-1-(phenylsulfonyl)-1H-pyrrole], the entry is “did not inhibit PME-1”; as for `CS(=O)(=O)/C(C#N)=C/c1ccc[nH]1` [Cmpd 7, (E)-2-(methylsulfonyl)-3-(1H-pyrrol-2-yl)acrylonitrile], “inactive”.
For `N#CC(C#N)=Cc1cccn1S(=O)(=O)c1ccccc1` [Cmpd 17, 2-((1-(phenylsulfonyl)-1H-pyrrol-2-yl)methylene)malononitrile], at PME-1 [6], the “PME-1 activity (in words)” value is “two-fold less potent”. In addition, the Off-targets result in the test with other SHs [10] is “increased activity against a 40 kDa SH”.
For the molecule `CS(=O)(=O)/C(C#N)=C/c1ccccc1` [Cmpd 8, (E)-2-(methylsulfonyl)-3-phenylacrylonitrile], the “PME-1 activity (in words)” value on PME-1 [6] was “inactive”.
The same measure, in the same setting: next, `CS(=O)(=O)C(C#N)Cc1cccn1S(=O)(=O)c1ccccc1` (centres unmarked) [Cmpd 3, 2-(methylsulfonyl)-3-(1-(phenylsulfonyl)-1H-pyrrol-2-yl)propanenitrile]: “inactive”.
In the case of `N#C/C(=C\c1cccn1S(=O)(=O)c1cccc(C#N)c1)S(=O)(=O)c1ccc(F)cc1` [Cmpd 27, (E)-3-(2-(2-cyano-2-(4-fluorophenylsulfonyl)vinyl)-1H-pyrrol-1-ylsulfonyl)benzonitrile], in the test with PP2A methylation state, the “Effect on the methylated form of PP2A” value is given as “significantly increased”.
